Legend:
SK-OV-3 [1] = experiment: In vitro cellular toxicity against human ovarian carcinoma SKOV3 cell line after 4 hr of compound exposure; assay type: functional, cell-based; settings: SK-OV-3, 4 h
Method in brief: (§1)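 Cells exposed to drug for 4 h, then stained with sulforhodamine B 3 days later. IC50 interpolated as the concentration reducing cell density to 50% of same-plate controls. Values are the mean of 2-6 experiments.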

EMT6 = experiment: In vitro cellular toxicity against murine mammary carcinoma EMT6 cell line after 4 hr of compound exposure; assay type: functional, cell-based; settings: Mus musculus, EMT6, 4 h; method in brief: as §1
[2] = system: Panel (Carcinoma cell lines); experiment: In vitro drug concentration required for 50% inhibition of 60 different human cancer cell lines compared to controls; assay type: functional
CHO-AA8 = experiment: In vitro cellular toxicity against chinese hamster AA8 cell line after 4 hr of compound exposure; assay type: functional, cell-based; settings: Cricetulus griseus, CHO-AA8, 4 h; method in brief: as §1
UV4 = experiment: In vitro cellular toxicity against chinese hamster UV4 cell line after 4 hr of compound exposure; assay type: functional, cell-based; settings: Cricetulus griseus, UV4, 4 h; method in brief: as §1
Nucleic Acid = experiment: Tested for its ability to cross-link linearized plasmid DNA pcDNA3 following 18 hr of exposure at 37 degree celsius; assay type: functional
Method in brief: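 EcoRI-linearized pcDNA3 plasmid (5400 bp), 3'-end labelled with α-32P-dATP by Klenow. 50 ng DNA incubated with drug (DMSO) in TE pH 7.5, 10 µL final volume, 18 h at 37 °C. Denatured with NaOH strand-separation buffer for 5-10 min, then run on 0.8% agarose gel. Double-stranded fraction quantified by phosphorimaging. At least five concentrations tested, 2-4 assays. C50 taken from a 3-parameter logistic fit capped at 100%.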

[3] = Ratio of LC50 values between the least sensitive and most sensitive human cancer cell lines; assay type: functional
Method in brief: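 NCI 60-cell-line panel covering nine tissue types. LC50 is concentration producing 50% reduction in cells. Value is ratio of LC50 for least sensitive versus most sensitive line.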

SK-OV-3 [4] = experiment: In vitro cytotoxicity against human tumor SKOV3 cell line was measured as concentration to reduce [3H]thymidine uptake to 50% of that of the controls; assay type: functional, cell-based; settings: SK-OV-3, 5 days
Method in brief: (§2)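 Cell suspensions exposed to drug continuously for 5 days. [3H]thymidine (0.25 µCi/mL, 0.1 µM) plus 5-fluoro-2'-deoxyuridine (0.1 µM) added 4 h before termination. Pronase 2 mg/mL in 4 mM Na4EDTA released adherent cells before aspiration and filtration. IC50 interpolated against same-plate controls. Mean of 2-3 experiments, some single determinations.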

Mus musculus [5] = experiment: Average time for WiDr tumor xenograft to reach a diameter of 17 mm following single intravenous injection at day 0 where tumor diameter was 8 mm in mice; assay type: functional
Method in brief: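 Subcutaneous flank implant of WiDr cells (10^7 cells/mouse) in female CD-1 nude mice. Randomised at mean tumour diameter 8 mm (5-11 mice/group). Single iv dose at predetermined MTD, formulated in 100% DMSO at 0.001 mL/g, on day 0. Calipers used until mean diameter reached 17 mm, then culled. Values are average days to end point; ANOVA with Dunnett's test.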

Mus musculus [6] = experiment: In vivo maximum tolerated dose for single intraperitoneal injection in non tumor-bearing C3H/HeN mice; assay type: functional
Method in brief: (§3)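 Female non-tumour-bearing C3H/HeN mice received a single ip or iv injection in 100% DMSO at 0.001 mL/g. Doses stepped in 1.33-fold increments on a fixed scale, with 60-day observation. MTD defined as highest dose giving no deaths in a group of 6 and ≤15% mean body weight loss on day 4. Ratio is iv MTD over ip MTD.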

WiDr = experiment: In vitro cytotoxicity against human tumor WiDr cell line was measured as concentration to reduce [3H]thymidine uptake to 50% of that of the controls; assay type: functional, cell-based; method in brief: as §2
SiHa = experiment: In vitro cytotoxicity against human tumor SiHa cell line was measured as concentration to reduce [3H]thymidine uptake to 50% of that of the controls; assay type: functional, cell-based; method in brief: as §2
Mus musculus [7] = experiment: In vivo maximum tolerated dose for single intravenous injection in non-tumor-bearing C3H/HeN mice; assay type: functional; method in brief: as §3
COLO 205 = experiment: In vitro cytotoxicity against human tumor COLO 205 cell line was measured as concentration to reduce [3H]thymidine uptake to 50% of that of the controls; assay type: functional, cell-based; settings: COLO 205, 5 days; method in brief: as §2
HT-29 = experiment: In vitro cytotoxicity against human tumor HT-29 cell line was measured as concentration to reduce [3H]thymidine uptake to 50% of that of the controls; assay type: functional, cell-based; settings: HT-29, 5 days; method in brief: as §2
[8] = Ratio of maximum tolerated dose of intravenous to intraperitoneal injection in mice; assay type: functional; method in brief: as §3

Compound	IC50 (SK-OV-3 [1])	IC50 (EMT6)	GI50 [2]	IC50 (CHO-AA8)	IC50 (UV4)	C50 (Nucleic Acid)	Ratio [3]	IC50 (SK-OV-3 [4])	Time (Mus musculus [5])	MTD (Mus musculus [6])	IC50 (WiDr)	IC50 (SiHa)	MTD (Mus musculus [7])	IC50 (COLO 205)	IC50 (HT-29)	MTD ratio [8]
COc1cc2c(cc1OCCCCC(=O)N1C[C@@H](CCl)c3c1cc(O)c1ccccc31)N=C[C@@H]1CCCN1C2=O	11 nM	3.1 nM	79 nM	11 nM	5.9 nM	0.56 µM	160									
COc1cc2c(cc1OCCCCCC(=O)N1C[C@H](CCl)c3c1cc(O)c1ccccc31)N=CC1CCCN1C2=O (single isomer, unassigned)	3 nM	0.56 nM	18 nM	4.2 nM	1.5 nM	0.13 µM	2400	0.2 nM	24.4 days	0.75 µM/kg	0.28 nM	0.2 nM	13.3 µM/kg	0.18 nM	0.25 nM	17.7
COc1cc2c(cc1OCCCCC(=O)N1C[C@H](CCl)c3c1cc(O)c1ccccc31)N=CC1CCCN1C2=O (single isomer, unassigned)	35 nM	12 nM	130 nM	40 nM	14 nM	1.05 µM	190									
COc1cc2c(cc1OCCC(=O)N1C[C@H](CCl)c3c1cc(O)c1ccccc31)N=CC1CCCN1C2=O (single isomer, unassigned)	960 nM	300 nM	3200 nM	1600 nM	860 nM	7.9 µM	35									
COc1cc2c(cc1O)N=C[C@@H]1CCCN1C2=O	1900 nM	1100 nM		2000 nM	1500 nM											
CC(=O)N1C[C@@H](CCl)c2c1cc(O)c1ccccc21	360 nM	280 nM		210 nM	59 nM											
COc1cc2cc(C(=O)N3C[C@@H](CCl)c4c3cc(O)c3ccccc43)[nH]c2c(OC)c1OC	0.29 nM	0.13 nM		0.21 nM	0.09 nM											
COc1cc2c(cc1OCCC(=O)N1C[C@@H](CCl)c3c1cc(O)c1ccccc31)N=C[C@@H]1CCCN1C2=O	200 nM	51 nM	500 nM	240 nM	160 nM	5 µM	50									
CC(=O)N1C[C@H](CCl)c2c1cc(O)c1ccccc21	14000 nM	12000 nM		14000 nM	1800 nM											
COc1cc2c(cc1OCCCC(=O)N1C[C@@H](CCl)c3c1cc(O)c1ccccc31)N=C[C@@H]1CCCN1C2=O	0.14 nM	0.03 nM	< 10 nM	0.13 nM	0.074 nM	0.017 µM	>10000	0.021 nM	26 days	0.00316 µM/kg	0.014 nM	0.012 nM	0.316 µM/kg	0.037 nM	0.021 nM	100
COc1cc2c(cc1OCCCCCC(=O)N1C[C@@H](CCl)c3c1cc(O)c1ccccc31)N=C[C@@H]1CCCN1C2=O	0.032 nM	0.0078 nM	< 10 nM	0.054 nM	0.023 nM	0.022 µM	>10000	0.0033 nM	40.8 days	0.0178 µM/kg	0.0039 nM	0.0028 nM	0.178 µM/kg	0.0035 nM	0.0027 nM	10
COc1cc2c(cc1OCCCOc1cc3c(cc1OC)C(=O)N1CCC[C@H]1C=N3)N=C[C@@H]1CCCN1C2=O [DSB-120]	140 nM	23 nM		340 nM	86 nM	0.029 µM		6.3 nM	22.8 days	1 µM/kg	10 nM	7.3 nM	4.21 µM/kg	7 nM	8.7 nM	4.21
COc1cc2c(cc1OCCCCCC(=O)N1C[C@@H](CCl)c3c1cc(O)c1ccccc31)NC(=O)[C@@H]1CCCN1C2=O	6.2 nM	3.2 nM		29 nM	13 nM											
COc1cc2c(cc1OCC(=O)N1C[C@H](CCl)c3c1cc(O)c1ccccc31)N=CC1CCCN1C2=O (single isomer, unassigned)	16 nM	5 nM	91 nM	48 nM	6.1 nM	1.21 µM	200									
COc1cc2c(cc1OCCCCCC(=O)N1CC(C)c3c1cc(O)c1ccccc31)N=C[C@@H]1CCCN1C2=O (stereo partly drawn)	2100 nM	840 nM		4500 nM	2500 nM											
COc1cc2c(cc1OCCCC(=O)N1C[C@H](CCl)c3c1cc(O)c1ccccc31)N=CC1CCCN1C2=O (single isomer, unassigned)	1.9 nM	0.3 nM	13 nM	4 nM	0.83 nM	0.025 µM	3200									
